PGC1a Ac signal: compounds raising PGC1a acetylation signal, primary screen, PGC1a modulator project, cell-based, U2OS, AlphaScreen, signal-increasing mode; overnight; activation, % at 15.6 µM; 0.21% of 350,000 active;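 active = every replicate reaching activation of at least 50%, whatever the mean replicate activation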;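 note: hits raise the AlphaScreen acetylation signal above neutral controls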
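System: flag-PGC1a/GCN5 U2OS cells / Input: 7000 cells/well / Compound: single test concentration per compound / Incubation: overnight compound treatment, 37 °C / Technique: AlphaScreen on lysates with anti-acetyl-lysine antibody, acceptor and donor beads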
Large screens that a line does not name were inactive. Shown is part of a subset that was picked to be rich in hits.

CCCS(=O)(=O)N1CCCC(C(=O)NCCCOC(C)C)C1 (stereo unspecified)	none
COC(=O)Nc1ccc(Oc2ccccc2)cc1	none
O=C(C1CCCO1)N1CCN(Cc2c(O)ccc3ccccc23)CC1 (stereo unspecified)	PGC1a Ac signal 191
Fc1cccc(CN2C[C@@H]3N[C@H](C2)C3c2ccc(/C=C/c3ccccc3)cc2)c1 (stereo partly specified)	PGC1a Ac signal 65.5
COc1ccc(-c2cc(C(F)(F)F)nc(S(C)(=O)=O)n2)cc1	PGC1a Ac signal 66
CC1(C)CC(=O)C(N=Nc2cc(Cl)c(Cl)c(Cl)c2)=C(O)C1	none
Cc1cc(C)n(-c2ccc(Cl)c(C(=O)OCC(N)=O)n2)n1	none
O=C(Cc1ccc2c(c1)OCO2)NN=Cc1ccc([N+](=O)[O-])o1	PGC1a Ac signal 137
Cc1cc(-c2ccc(Cl)cc2)n2ncnc2n1	none
Oc1ccc(/C=N/Nc2nc(-c3ccc(Cl)cc3)cc(C(F)(F)F)n2)cc1	none
CCN1CCN(Cc2ccc(NC(=O)c3ccc(C)c(NC(=O)c4cncc(-c5cccs5)c4)c3)cc2C(F)(F)F)CC1	none
Cc1cc2cc3c(cc2nc1SCC(=O)OC(C)C)OCCO3	PGC1a Ac signal 95
O=C(N/N=C/c1ccc(O)c2ncccc12)c1cccc(Br)c1	none
C[C@@H]1CN([C@H](C)CO)C(=O)CCCn2cc(nn2)CO[C@@H]1CN(C)C(=O)Nc1cccc2ccccc12	none
Cc1ccc(C(=O)NNC(=O)c2cccc(Br)c2)cc1	none
COc1ccccc1C1c2ccc3ccccc3c2Oc2ncn(CCN(C)C)c(=N)c21 (stereo unspecified)	PGC1a Ac signal 58
c1cc2c3c(cccc3c1)C(N1CCCCCC1)=N2	PGC1a Ac signal 86
CC1=NN(C(=O)c2ccc(C)cc2)C(O)(C(F)(F)OC(F)(F)F)C1 (stereo unspecified)	PGC1a Ac signal 54.9
CC1=CCC2C(=O)N(c3cccc(C(=O)NCc4ccccc4)c3)C(=O)C2C1 (stereo unspecified)	none
N#CC1=C(N)Oc2n[nH]c(-c3ccccc3)c2C1c1ccncc1 (stereo unspecified)	PGC1a Ac signal 55
CC(C)c1ccc(NC(=O)c2n[nH]c(=O)c3ccccc23)cc1	none
COc1ccc(CCNCc2ccc(-c3ccccc3)cc2)cc1OC	none
CCS(=O)(=O)c1ccc2oc(Nc3ccccc3Br)nc2c1	none
COc1ccc(/C=C/c2cc(-c3ccc(C)cc3)o[n+]2C)cc1	PGC1a Ac signal 121
CSCC(O)Cn1[nH]c(=O)c2cc(Cl)c(Cl)cc2c1=O (stereo unspecified)	none
C=C1C(=O)[C@]23C[C@H]1CCC2[C@@]1(C)C(C[C@@H]3O)[C@](C)(C(=O)OC)CC[C@@H]1O (stereo partly specified)	none
COc1cc(/C=C2\CC(C(C)(C)C)C/C(=C\c3cc(OC)c(OC)c(OC)c3)C2=O)cc(OC)c1OC (stereo unspecified)	none
O=C(NC1CCCC1)C(c1ccncc1)N(Cc1ccccc1F)C(=O)c1csnn1 (stereo unspecified)	none
CC(CCC(=O)O)C1CCC2C3CCC4CC(O)CCC4(C)C3CC(O)C12C (stereo unspecified)	none
O=[N+]([O-])c1cc(-c2nnc(Nc3ccc(O)cc3)c3ccccc23)ccc1N1CCOCC1	PGC1a Ac signal 129
CC(=O)Nc1ccc(OS(=O)(=O)c2ccc(C)cc2C)cc1	none
CN1/C(=C/C(=O)c2nc(S(C)(=O)=O)ncc2Cl)C(C)(C)c2ccccc21	none
C=CCn1c(C)cc(C(=O)Cn2ncc(Cl)c(Cl)c2=O)c1C	none
Cc1cccc(C(=O)O/N=C/c2c(Cl)n(C)c3ccccc23)c1	none
CCOC(=O)c1ccc(NC(=O)c2nc(S(=O)(=O)Cc3ccccc3)ncc2Cl)cc1	PGC1a Ac signal 78
Cc1ccc(Nc2nc(-c3c(C)nc4ccccn34)cs2)cc1	PGC1a Ac signal 121
Cc1cccc(-n2c(=O)cc(N3CCN(c4ccc(F)cc4)CC3)[nH]c2=O)c1	none
CC1C(=O)NN=C1C(=O)N/N=C\C(Br)=C\c1ccccc1 (stereo unspecified)	PGC1a Ac signal 404.2
CC(C)OC(=O)CSc1nc2cccnc2n1-c1ccc(F)cc1	PGC1a Ac signal 53.4
O=C1C=C(c2cc3ccccc3s2)CCC1	PGC1a Ac signal 58
c1ccc(Sc2ccccn2)cc1	none
O=C(Nc1cccc2c1CCCC2)c1ccccc1Br	none
Cc1nnc(-c2ccccc2)c(=O)n1/N=C/c1c(O)ccc2ccccc12	none
O=C(Nc1nc(C2C3CC4CC(C3)CC2C4)cs1)c1cc2cc([N+](=O)[O-])ccc2oc1=O (stereo unspecified)	PGC1a Ac signal 52
Cc1ccc(S(=O)(=O)N[C@@H]2C=C[C@H](CC(=O)NCCN3CCCCC3)O[C@@H]2CO)cc1	none
Cc1ccc(NC(=O)CN(C)S(=O)(=O)c2cccs2)c(Br)c1	PGC1a Ac signal 59
O=C(C[C@@H]1CC[C@@H](NS(=O)(=O)c2ccc(F)cc2)[C@H](CO)O1)N1CCN(c2ccccc2)CC1	none
CCC(C)C(NC(=O)C1CCC(C)CC1)C(=O)NCc1cccnc1 (stereo unspecified)	PGC1a Ac signal 55
CN1OC(COC(=O)c2ccccc2)CC1c1ccccc1 (stereo unspecified)	none
CC(C)n1c(=S)[nH]c2cc(Cl)ccc21	none
O=C(c1ccc2ccccc2c1)N1CCCC1	none
C=CCN1C(=O)C(CC(=O)Nc2ccccc2F)S/C1=N\c1nccs1 (stereo unspecified)	none

Assay outcomes (PubChem BioAssay)
